According to ChEMBL document CHEMBL3779801, “Discovery of the Selective CYP17A1 Lyase Inhibitor BMS-351 for the Treatment of Prostate Cancer” (ACS Med Chem Lett, 2016):

Key:
Cytochrome P450 1A2 = target: T1, Cytochrome P450 1A2 (Homo sapiens, UniProt P05177); assay: Inhibition of CYP1A2 (unknown origin); format: ADME
T1 sequence (P05177 whole entry): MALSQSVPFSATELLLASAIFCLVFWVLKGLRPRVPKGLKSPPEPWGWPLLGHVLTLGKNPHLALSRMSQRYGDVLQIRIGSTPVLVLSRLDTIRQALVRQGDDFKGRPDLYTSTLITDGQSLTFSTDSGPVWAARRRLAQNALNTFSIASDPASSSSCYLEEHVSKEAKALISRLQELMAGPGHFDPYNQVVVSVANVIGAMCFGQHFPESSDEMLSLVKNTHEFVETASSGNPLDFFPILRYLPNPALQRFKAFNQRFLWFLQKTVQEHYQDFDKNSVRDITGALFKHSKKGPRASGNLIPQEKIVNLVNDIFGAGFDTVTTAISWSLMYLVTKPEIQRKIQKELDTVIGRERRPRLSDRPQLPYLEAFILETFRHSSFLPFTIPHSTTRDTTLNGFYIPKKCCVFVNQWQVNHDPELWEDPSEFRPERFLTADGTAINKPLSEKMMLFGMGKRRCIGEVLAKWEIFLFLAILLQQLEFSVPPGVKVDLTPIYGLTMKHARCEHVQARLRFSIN

[1] = Metabolic stability in human liver microsomes assessed as parent compound remaining at 0.5 uM incubated for 10 mins; format: ADME; conditions: read-out: Stability
Summary of the method: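 Compound at 0.5 μM was incubated with human, mouse or cynomolgus liver microsomes for 10 min.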

[2] = target: T2, Steroid 17-alpha-hydroxylase/17,20 lyase (Macaca fascicularis, UniProt Q2XVA1); assay: Inhibition of CYP17A1 in cynomolgus monkey using [3H]-pregnenolone as substrate incubated for 45 mins by scintillation proximity assay in presence of NADPH
T2 sequence (Q2XVA1 whole entry): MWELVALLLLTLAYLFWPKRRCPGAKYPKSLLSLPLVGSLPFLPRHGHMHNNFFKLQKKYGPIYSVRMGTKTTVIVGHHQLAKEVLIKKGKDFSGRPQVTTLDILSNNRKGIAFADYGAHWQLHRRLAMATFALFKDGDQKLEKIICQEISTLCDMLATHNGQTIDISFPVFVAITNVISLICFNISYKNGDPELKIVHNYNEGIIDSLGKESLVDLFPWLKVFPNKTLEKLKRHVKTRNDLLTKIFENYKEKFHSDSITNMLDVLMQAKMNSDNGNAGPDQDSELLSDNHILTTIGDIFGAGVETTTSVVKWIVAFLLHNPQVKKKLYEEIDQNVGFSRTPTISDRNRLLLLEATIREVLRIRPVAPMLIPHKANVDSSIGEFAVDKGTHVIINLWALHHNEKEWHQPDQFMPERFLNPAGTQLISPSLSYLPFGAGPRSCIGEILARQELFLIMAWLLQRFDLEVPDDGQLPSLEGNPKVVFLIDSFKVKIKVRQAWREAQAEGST

[3] = Intrinsic permeability from basolateral to apical side in human Caco2 cells; format: ADME, cell-based; conditions: Caco-2
Steroid 21-hydroxylase = target: T3, Steroid 21-hydroxylase (Homo sapiens, UniProt P08686); assay: Inhibition of CYP21A2 in human H295R cells using hydroxy progesterone as substrate incubated for 120 mins by LC-MS method; format: ADME, cell-based
T3 sequence (P08686 whole entry): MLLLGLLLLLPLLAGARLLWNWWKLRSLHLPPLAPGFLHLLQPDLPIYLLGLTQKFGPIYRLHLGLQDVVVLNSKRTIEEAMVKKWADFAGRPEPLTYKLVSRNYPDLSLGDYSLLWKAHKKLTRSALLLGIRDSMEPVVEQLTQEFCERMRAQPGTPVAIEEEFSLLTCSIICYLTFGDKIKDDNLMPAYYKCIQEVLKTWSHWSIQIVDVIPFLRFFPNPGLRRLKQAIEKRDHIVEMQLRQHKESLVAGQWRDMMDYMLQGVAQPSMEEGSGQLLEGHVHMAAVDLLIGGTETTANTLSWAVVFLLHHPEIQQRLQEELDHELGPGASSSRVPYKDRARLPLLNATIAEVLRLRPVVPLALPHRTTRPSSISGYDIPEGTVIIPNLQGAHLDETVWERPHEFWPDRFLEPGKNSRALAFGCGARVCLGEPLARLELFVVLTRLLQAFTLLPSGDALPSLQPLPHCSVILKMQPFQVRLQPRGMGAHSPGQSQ

[4] = target: T4, Cytochrome P450 11B1, mitochondrial (Homo sapiens, UniProt P15538); assay: Inhibition of CYP11B1 in human H295R cells using deoxycorticosterone as substrate incubated for 48 hrs by LC-MS method; format: ADME, cell-based
T4 sequence (P15538 whole entry): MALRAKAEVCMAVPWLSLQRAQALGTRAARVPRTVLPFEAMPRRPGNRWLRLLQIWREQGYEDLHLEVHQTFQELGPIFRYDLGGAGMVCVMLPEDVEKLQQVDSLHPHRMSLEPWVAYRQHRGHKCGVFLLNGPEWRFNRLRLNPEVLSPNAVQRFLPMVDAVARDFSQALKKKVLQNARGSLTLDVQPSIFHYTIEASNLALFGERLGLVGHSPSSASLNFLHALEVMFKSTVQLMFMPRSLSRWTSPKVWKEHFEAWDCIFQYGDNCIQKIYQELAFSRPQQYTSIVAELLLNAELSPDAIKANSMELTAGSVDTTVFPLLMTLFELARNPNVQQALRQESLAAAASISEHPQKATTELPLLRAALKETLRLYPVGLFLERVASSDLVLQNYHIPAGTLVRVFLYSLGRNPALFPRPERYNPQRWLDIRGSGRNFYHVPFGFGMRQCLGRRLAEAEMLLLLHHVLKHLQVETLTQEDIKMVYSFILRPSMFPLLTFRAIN

[5] = Inhibition of cynomolgus monkey CYP21A2 using hydroxy progesterone as substrate incubated for 120 mins by LC-MS method; parameters: species or system Macaca fascicularis
[6] = Cmax in cynomolgus monkey plasma at 4 mg/kg, po after 0.25 to 45 hrs by LC-MS/MS analysis; format: ADME, organism-based, Macaca fascicularis; parameters: dose 4 mg/kg, route oral
Summary of the method: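 Cynomolgus monkeys were dosed orally from a solution formulation. Plasma parameters are given as mean ± standard deviation.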

[7] = Clearance in cynomolgus monkey plasma at 2 mg/kg, iv by LC-MS/MS analysis; format: ADME, organism-based, Macaca fascicularis
Summary of the method: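 Cynomolgus monkeys were dosed intravenously. Plasma parameters are given as mean ± standard deviation.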

[8] = Oral bioavailability in cynomolgus monkey plasma at 4 mg/kg after 0.25 to 45 hrs by LC-MS/MS analysis; format: ADME, organism-based, Macaca fascicularis
Summary of the method: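 Oral bioavailability in cynomolgus monkey came from oral dosing of a solution formulation combined with a separate 2 mg/kg iv dose. Values are mean ± standard deviation.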

Cynomolgus monkey [9] = assay: Ratio of Cmax to Cmean in cynomolgus monkey plasma at 4 mg/kg, po after 0.25 to 45 hrs by LC-MS/MS analysis; format: ADME, organism-based, Macaca fascicularis; conditions: in vivo
Cynomolgus monkey [10] = assay: Effect on cortisol level in one day castrated cynomolgus monkey assessed as baseline level at 1.5 mg/kg, po bid for 24 hrs by radiometric immunoassay; format: ADME, organism-based, Macaca fascicularis; conditions: in vivo
Cynomolgus monkey [11] = assay: Effect on progesterone level in one day castrated cynomolgus monkey assessed as baseline level at 1.5 mg/kg, po bid for 24 hrs by radiometric immunoassay; format: ADME, organism-based, Macaca fascicularis; conditions: in vivo
[12] = Tmax in one day castrated cynomolgus monkey at 1.5 mg/kg, po bid measured after second dose administered at 8 hrs; format: ADME, organism-based, Macaca fascicularis; conditions: male, in vivo
Summary of the method: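 Castrated cynomolgus monkeys were studied over one day with oral BID dosing at time 0 and 8 h. Plasma levels were sampled at set time points over 1–24 h and reported as average ± standard deviation in nM, n = 4.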

IC50 (Cytochrome P450 1A2): 9 µM | remaining at 10 min, 0.5 µM [1]: 90% | IC50 [2]: 0.004 µM | Papp B→A [3]: 30 ×10⁻⁶ cm/s | IC50 (Steroid 21-hydroxylase): > 7.5 µM | IC50 [4]: > 7.5 µM | IC50 [5]: > 7.5 µM | Cmax [6]: 3000 nM | clearance [7]: 19 mL/min/kg | bioavailability [8]: 97% | Ratio (Cynomolgus monkey [9]): 16 | Tmax [12]: 9.5 h
Compound: Cc1ccncc1-c1cccc2c1ncn2CC(F)(F)F
Activity (Cynomolgus monkey [10]): Non-toxic | Activity (Cynomolgus monkey [11]): Non-toxic
